From PubChem BioAssay
Sampled rows, rich in hits. Any-hit rate of the full collection: about 2.4%.
HTR5A inv ag = inverse agonist of human HTR5A in OPRM1-OPRD1 counter-screen | P47898 | HTR5A cell line, luminescence, inverse agonism | inhibition, % at 9.3 µM | 340,000 tested, 0.083% active | AID 504634; in the data active means inhibition mostly above about 23%, no sharp cut-off; inactive means mostly below about 18%;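 further: 0% = cells with DMSO and 100% = no-cell wells with DMSO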
MOR-DOR ag = OPRM1-OPRD1 heterodimerization agonism; P35372+P41143; AID 504326; activation, % at 9.3 µM; 340,000 tested, 0.3% active; cells, luminescence; in the data active means activation above about 18%;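 further: 0% = vehicle-treated cells and 100% = reference agonist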
MC4R ag barr = human MC4R agonism via beta-arrestin | 360,000 tested, 0.98% active | U2OS MC4R beta-arrestin complementation, luminescence; percent of melanotan II response, DMSO zero | P32245 | activation, % at 8.9 µM;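 active means activation above a per-plate cutoff, the mean activation of sample wells on that plate plus 3 SD, cut at about 8% in these data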
Target sequence (P32245 whole entry, looked up): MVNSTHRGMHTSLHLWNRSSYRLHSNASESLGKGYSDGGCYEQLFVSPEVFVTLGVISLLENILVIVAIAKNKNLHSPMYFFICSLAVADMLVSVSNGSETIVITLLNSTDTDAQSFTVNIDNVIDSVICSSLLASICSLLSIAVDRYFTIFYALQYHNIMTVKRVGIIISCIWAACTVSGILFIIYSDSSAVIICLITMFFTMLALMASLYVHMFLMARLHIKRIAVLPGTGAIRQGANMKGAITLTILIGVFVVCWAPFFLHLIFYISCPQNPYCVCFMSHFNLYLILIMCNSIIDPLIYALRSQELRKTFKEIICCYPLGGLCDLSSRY
HTR5A ag ctr = activates human HTR5A in OPRM1-OPRD1 agonist counter-screen; P47898; HTR5A agonist assay, luminescence, cell-based; activation, % at 9.3 µM; 340,000 tested, 0.61% active; AID 504692; in the data active means activation mostly above about 9.5%, no sharp cut-off; inactive means mostly below about 7.6%;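 further: 0% = cells with vehicle only and 100% = reference agonist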
MOR-DOR inv ag-1 = inverse agonists of human mu-delta opioid receptor heterodimerization. cell-based MOR-DOR heterodimer luminescence, inverse agonism. 340,000 tested, 0.21% active. AID 504357. P35372+P41143. inhibition, % at 9.3 µM; in the data active means inhibition above about 22%, passing the limit was not always enough;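 further: 0% = cells with DMSO and 100% = wells without cells with DMSO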
MC4R antag cAMP = human MC4R antagonism in cAMP assay; MC4R-expressing cells, MTII-stimulated cAMP, LANCE TR-FRET; inhibition, % at 6.5 µM; 360,000 tested, 0.48% active;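 active means inhibition above its plate's cutoff, the mean of tested wells on that plate plus 3 SD, cut at about 29% in these data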;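 further: 0% = Melanotan II alone and 100% = Melanotan II plus saturating MCL0020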
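Material: human MC4R-expressing U2OS cells. Probe or stimulus: Melanotan II challenge. Dosing: 6.5 µM single dose. Times: 30-min compound, 1-h challenge, 1-h detection, room temperature. Technique: TR-FRET with Eu-cAMP and labeled anti-cAMP, 671 nm. Replication: singlicate.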
MOR-DOR inv ag-2 = inverse agonist of OPRM1-OPRD1 heterodimerization in HTR5A counter-screen; U2OS counter-screen cells, complementation luminescence; inhibition, % at 9.3 µM; shares compounds with HTR5A inv ag; 190 tested, under 10 active; AID 504912;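 further: 0% = cells with DMSO and 100% = wells without cells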
HTR5A inv conf = HTR5A (human) inverse agonism, confirmation. shares compounds with HTR5A inv ag. HTR5A-expressing cells, luminescence. inhibition, % at 9.3 µM. 190 tested, under 10 active. AID 504916;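 further: 0% = cells with DMSO and 100% = no cells with DMSO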
An asterisk follows results filed as active. Unless noted, how the calls were made is not given here.

`O=C(O)CSc1nc2ccccc2s1` gave HTR5A inv ag 13, MOR-DOR ag -4, MC4R ag barr 2, HTR5A ag ctr -2, MOR-DOR inv ag-1 20 and MC4R antag cAMP -4.
CCN(CC)c1ccc2nc3ccccc3[n+](CC)c2c1 was read as HTR5A inv ag 34*, MOR-DOR ag -3, MC4R ag barr -3, HTR5A ag ctr -9, MOR-DOR inv ag-1 14, MC4R antag cAMP -43, MOR-DOR inv ag-2 -279 and HTR5A inv conf -4.
`Cn1nc(OCCOc2ccccc2)ccc1=O` gave HTR5A inv ag 40*, MOR-DOR ag -2, MC4R ag barr -1, HTR5A ag ctr -16, MOR-DOR inv ag-1 12, MC4R antag cAMP 12, MOR-DOR inv ag-2 -25 and HTR5A inv conf -1.
Screening CCN(C[C@H]1N[C@@](CC)(C(=O)OC)[C@H]2C(=O)N(C)C(=O)[C@@H]12)C(=O)COC returned HTR5A inv ag 3, MOR-DOR ag -4, MC4R ag barr -1, HTR5A ag ctr -1, MOR-DOR inv ag-1 19 and MC4R antag cAMP 5.
Screening COC(C[C@H]1O[C@@H]1C(=O)[C@H](C)OCc1ccccc1)OC returned HTR5A inv ag -10, MOR-DOR ag 1, MC4R ag barr -1, HTR5A ag ctr 2, MOR-DOR inv ag-1 -6 and MC4R antag cAMP 12.
For CCCC1(C(=O)O)NC(c2cccc(OC)c2O)C2C(=O)N(c3ccccc3)C(=O)C21 (stereo not drawn) the results were HTR5A inv ag -2, MOR-DOR ag -1, MC4R ag barr 1, HTR5A ag ctr 1, MOR-DOR inv ag-1 6 and MC4R antag cAMP 9.
For Cc1ccccc1C=Nc1ccccc1C(N)=O the results were HTR5A inv ag 0, MOR-DOR ag -3, MC4R ag barr 0, HTR5A ag ctr 2, MOR-DOR inv ag-1 14 and MC4R antag cAMP -12.
`CCN(CC)c1ccc2nc3ccc(N)cc3[n+](-c3ccccc3)c2c1` gave HTR5A inv ag 36*, MOR-DOR ag -3, MC4R ag barr -9, HTR5A ag ctr -14, MOR-DOR inv ag-1 15, MC4R antag cAMP -25, MOR-DOR inv ag-2 -4 and HTR5A inv conf 37.
For COc1ccc(Cl)cc1NC(=O)Nc1cnccn1 the results were HTR5A inv ag 41*, MOR-DOR ag 0, MC4R ag barr -1, HTR5A ag ctr -16, MOR-DOR inv ag-1 2, MC4R antag cAMP -8, MOR-DOR inv ag-2 -51 and HTR5A inv conf -3.
`O=C(NC1CCCCC1)C(c1ccc2ncccc2c1)N(Cc1ccc2c(c1)OCO2)C(=O)c1cccs1` (stereo not drawn) gave HTR5A inv ag -9, MOR-DOR ag 1, MC4R ag barr 0, HTR5A ag ctr 3, MOR-DOR inv ag-1 -4 and MC4R antag cAMP 0.
COc1ccc(CN2C(=O)C(Cc3ccccc3)Nc3ncnc(N4CCN(c5ccccc5)CC4)c32)cc1 (stereo not drawn) was read as HTR5A inv ag 44*, MOR-DOR ag -9, MC4R ag barr -3, HTR5A ag ctr -15, MOR-DOR inv ag-1 41, MC4R antag cAMP 6, MOR-DOR inv ag-2 21 and HTR5A inv conf 55*.
For O=C(Cc1ccc(Cl)cc1)NCCc1c[nH]c2ccccc12 the results were HTR5A inv ag 14, MOR-DOR ag -2, MC4R ag barr -1, HTR5A ag ctr -4, MOR-DOR inv ag-1 12 and MC4R antag cAMP 4.
For Cn1cnc(S(=O)(=O)N2CCN(c3cccc(Cl)c3)CC2)c1 the results were HTR5A inv ag 38*, MOR-DOR ag -1, MC4R ag barr 3, HTR5A ag ctr 1, MOR-DOR inv ag-1 7, MC4R antag cAMP -4, MOR-DOR inv ag-2 -15 and HTR5A inv conf -193.
`Cc1ccc(NC(=O)c2cc([N+](=O)[O-])ccc2N2CCCC2)cc1` gave HTR5A inv ag 12, MOR-DOR ag -1, MC4R ag barr -2, HTR5A ag ctr 4, MOR-DOR inv ag-1 5 and MC4R antag cAMP 0.
